Experimental data collected from several papers.
Target: STE20-like serine/threonine-protein kinase (SLK, Homo sapiens, UniProt Q9H2G2)

Compound	assay	conditions	measurement	value
C[C@H]1CC[C@H](n2c3cnccc3c3cnc(Nc4ccc5c(n4)CCN(C(=O)CO)C5)nc32)CC1	binding, competition with immobilised ligand	1 µM	remaining binding	78%
C=CC(=O)N1CCC([C@@H]2CCNc3c(C(N)=O)c(-c4ccc(Oc5ccccc5)cc4)nn32)CC1	enzyme activity, inhibitor	1 µM	inhibition	0%
C[C@]1(O)CCCN(c2nc(Nc3ccc(S(=O)(=O)N[C@H]4CC[C@H](CN5CCN(c6ccc(C7CCC(=O)NC7=O)cc6F)CC5)CC4)cc3Cl)ncc2C(F)(F)F)C1 (some centres unmarked)	binding, competition with immobilised ligand	1 µM	remaining binding	100%
CCCCC(=O)Nc1ccc(-c2ccc3ncn(CCC)c(=O)c3c2)cn1	binding, competition with immobilised ligand	0.5 µM	remaining binding	100%
C#Cc1cc(-c2cc(Nc3nc(N[C@@H](C)c4ccc(F)cn4)ncc3Cl)n[nH]2)ccc1C=O	enzyme activity, inhibitor	0.2 µM	inhibition	54.5%
CN1CCN(C(=O)c2ccc(NC(=O)Nc3ccc(N(C)c4ccnc(Nc5ccc(CS(C)(=O)=O)cc5)n4)cc3)cc2)CC1	binding, competition with immobilised ligand	1 µM	remaining binding	8.9%
CC#CC(=O)N1CCC[C@H]1c1nc(-c2ccc(C(=O)Nc3ccccn3)cc2)c2c(N)nccn12	enzyme activity, inhibitor	1 µM	inhibition	0%
CNS(=O)(=O)c1ccc(Nc2ncc(C(F)(F)F)c(N3CCC[C@](C)(O)C3)n2)c(C)c1	binding, competition with immobilised ligand	1 µM	remaining binding	96%
